≈ marks a conversion by molar mass, not a printed value.
Key:
HEL [1] = test: Inhibition of cell proliferation expressed as CC50; assay type: functional, Homo sapiens
Human alphaherpesvirus 3 [2] = test: Anti-VZV activity against 07/1 TK- in HEL cells; assay type: functional, organism-based; conditions: Human alphaherpesvirus 3, HEL
Cytomegalovirus = test: Anti CMV (Cytomegalovirus- virus) activity against Davis strain in HEL cells; assay type: functional, organism-based; conditions: Human betaherpesvirus 5, HEL
Method in brief: (§1)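 Run in human embryonic lung (HEL) cells. The value is the 50% virus-inhibitory concentration, given in µg/mL.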

Human alphaherpesvirus 3 [3] = test: Anti-VZV activity against OKA strain TK+ in HEL cells; assay type: functional, organism-based; conditions: Human alphaherpesvirus 3, oka
Human alphaherpesvirus 3 [4] = test: Anti-VZV activity against YS TK+ in HEL cells; assay type: functional, organism-based; conditions: Human alphaherpesvirus 3, HEL
Human alphaherpesvirus 3 [5] = test: Anti-VZV activity against YS/R TK- in HEL cells; assay type: functional, organism-based; conditions: Human alphaherpesvirus 3, ys-r
Human betaherpesvirus 5 = test: Anti CMV (Cytomegalovirus- virus) activity against AD-169 strain in HEL cells; assay type: functional, organism-based; conditions: Human betaherpesvirus 5, HEL; method in brief: as §1
[6] = Ratio of Cytotoxicity concentration to that of virus-inhibitory concentration.; assay type: functional
Method in brief: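 Selectivity index is the 50% cytotoxic concentration in HEL cells divided by the 50% inhibitory concentration against CMV strain AD-169 in HEL cells.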

[7] = Ratio of 50% cytotoxic concentration to 50% virus-inhibitory concentration [the latter based on the 50% inhibitory concentration for CMV (AD-169 strain); assay type: functional
HEL [8] = test: The compound was tested for inhibition of cell proliferation in Human Embryonic Lung (HEL) Cells.; assay type: functional
HEL [9] = test: The compound was tested for Anti-VZV activity against 07/1 strain TK- in HEL cells; assay type: functional, cell-based; conditions: Homo sapiens; method in brief: as §1
HEL [10] = test: The compound was tested for Anti-VZV activity against YS strain TK+ in HEL cells; assay type: functional, cell-based; conditions: Homo sapiens; method in brief: as §1
HEL [11] = test: The compound was tested for Anti-VZV activity against YS/R strain TK- in HEL cells; assay type: functional, cell-based; conditions: Homo sapiens; method in brief: as §1

Compound	CC (HEL [1]) [µg/mL]	IC50 (Human alphaherpesvirus 3 [2]) [µg/mL]	IC50 (Cytomegalovirus) [µg/mL]	IC50 (Human alphaherpesvirus 3 [3]) [µg/mL]	IC50 (Human alphaherpesvirus 3 [4]) [µg/mL]	IC50 (Human alphaherpesvirus 3 [5]) [µg/mL]	IC50 (Human betaherpesvirus 5) [µg/mL]	Selectivity index [6]	Selectivity index [7]	CC50 (HEL [8]) [µg/mL]	IC50 (HEL [9]) [µg/mL]	IC50 (HEL [10]) [µg/mL]	IC50 (HEL [11]) [µg/mL]
Nc1nc2c(ncn2COCCO)c(=O)[nH]1 [ACYCLOVIR]	>100												
Cc1cccn2c(CSCc3ccccc3)cnc12	8	0.4 (≈ 1.49 µM)	0.2 (≈ 0.745 µM)	0.9 (≈ 3.35 µM)	0.3 (≈ 1.12 µM)	> 1	0.2 (≈ 0.745 µM)	40					
Cc1ccc(C)n2c(CSCc3ccccc3)cnc12	3	> 2	> 2	> 2	> 2	> 2	1.2 (≈ 4.25 µM)	2.5					
O=c1[nH]c(=O)n([C@H]2C[C@H](O)[C@@H](CO)O2)cc1/C=C/Br [BRIVUDINE]	>50	> 50		0.0009 (≈ 0.0027 µM)	0.002 (≈ 0.006 µM)	> 20							
Cc1cc(Br)c2ncc(CSCc3ccccc3)n2c1	>50	9 (≈ 25.9 µM)	1.1 (≈ 3.17 µM)	31 (≈ 89.3 µM)	> 50	4 (≈ 11.5 µM)	1.1 (≈ 3.17 µM)	>45					
Cc1ccn2c(CSCc3ccccc3)c(-c3ccccc3)nc2c1	>50	> 50	> 20	> 20	> 20	> 50	> 20						
Cc1ccn2c(CSCc3ccccc3)c(C)nc2c1	>50	14.1 (≈ 49.9 µM)	3.5 (≈ 12.4 µM)	10.5 (≈ 37.2 µM)	> 5	10 (≈ 35.4 µM)	3.4 (≈ 12 µM)	>15					
Cc1c(Br)cc(Br)c2ncc(CSCc3ccccc3)n12	>50	> 50	> 50	> 50	> 50	> 20	> 50						
Cc1ccc2ncc(CSCc3ccccc3)n2c1	23	2.58 (≈ 9.61 µM)	0.5 (≈ 1.86 µM)	0.74 (≈ 2.76 µM)	6.4 (≈ 23.8 µM)	1.2 (≈ 4.47 µM)	0.3 (≈ 1.12 µM)	77					
Cc1ccn2c(CSCCc3ccccc3)cnc2c1	>50	0.95 (≈ 3.36 µM)	0.35 (≈ 1.24 µM)	0.2 (≈ 0.708 µM)	0.5 (≈ 1.77 µM)	0.66 (≈ 2.34 µM)	0.33 (≈ 1.17 µM)	>151					
Cc1ccn2c(CSCc3ccc(Cl)cc3)cnc2c1	19	> 5	1.6 (≈ 5.28 µM)	2 (≈ 6.6 µM)	> 5	> 5	1.2 (≈ 3.96 µM)	16					
Cc1nc2ccccn2c1CSCc1ccccc1	33	0.5 (≈ 1.86 µM)	0.13 (≈ 0.484 µM)	0.37 (≈ 1.38 µM)	0.23 (≈ 0.857 µM)	0.28 (≈ 1.04 µM)	0.12 (≈ 0.447 µM)	275					
Cc1ccn2c(CSCc3ccccc3Cl)cnc2c1	18	> 5	0.7 (≈ 2.31 µM)	1.8 (≈ 5.94 µM)	> 5	> 5	0.5 (≈ 1.65 µM)	36					
Cc1cc(Br)cn2c(CSCc3ccccc3)cnc12	>50	1.4 (≈ 4.03 µM)	0.12 (≈ 0.346 µM)	5.5 (≈ 15.8 µM)	7 (≈ 20.2 µM)	0.86 (≈ 2.48 µM)	0.12 (≈ 0.346 µM)	>417					
Cc1ccn2c(CSCc3ccccc3)cnc2c1	45		3.5 (≈ 13 µM)	15 (≈ 55.9 µM)	17 (≈ 63.3 µM)	10 (≈ 37.3 µM)	3.5 (≈ 13 µM)	13					
Nc1nc2c(ncn2COC(CO)CO)c(=O)[nH]1 [GANCICLOVIR]	>100		0.5 (≈ 1.96 µM)				0.5 (≈ 1.96 µM)						
Cc1cccn2c(CSCc3ccccc3)c(-c3ccccc3)nc12	13	> 2	> 2	> 2	> 2	2 (≈ 5.81 µM)	1.2 (≈ 3.48 µM)	11					
FC(F)(F)c1cc(Cl)c2ncc(CSCc3ccccc3)n2c1	40	> 5	> 5	6.6 (≈ 18.5 µM)	8.8 (≈ 24.7 µM)	9.8 (≈ 27.5 µM)	> 5	<8					
Cc1ccn2c(CSCC(F)(F)F)cnc2c1			42 (≈ 161 µM)	> 50			40 (≈ 154 µM)		>1.2	> 50	> 50	> 50	> 50
